Compound activity from PubChem.
This is a sample that favours compounds with a hit; in the whole collection about 3.9% have one here.
TAAR1 antag: antagonists of human TAAR1 | CHO RD-HGA16 TAAR1, Fluo-8 calcium fluorescence, antagonist | inhibition, % at 3 µM | actives 1.5% (n = 360,000) | AID 624466;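 active = inhibition above a per-plate cutoff, the mean inhibition of test compounds on that plate plus 3 SD, cut at about 49% in these data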;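 also: 0% = DMSO plus EC80 beta-PEA response and 100% = DMSO alone without agonist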
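Material: CHO RD-HGA16 cells bearing hTAAR1; compound dosing: one-point dosing, 3 µM nominal final; schedule: dye loading 75 min at 37 °C, then 30 min room temperature; measured by: calcium fluorescence with Fluo-8; control set: vehicle and agonist controls; replication: n of 1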
HTR2A ag: agonists of mouse serotonin 5-HT2A receptor (HTR2A). P35363. CHO-K1 mHTR2A beta-arrestin complementation, luminescence; percent of 30 µM serotonin response. activation, % at 7.6 µM. actives 0.66% (n = 360,000). AID 624169;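 active = activation above a run cutoff, the mean activation of all tested compounds plus 3 SD, cut at about 14% in these data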;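 also: 0% = plate median of compound wells and 100% = 30 µM serotonin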
Target sequence (P35363 whole entry, looked up): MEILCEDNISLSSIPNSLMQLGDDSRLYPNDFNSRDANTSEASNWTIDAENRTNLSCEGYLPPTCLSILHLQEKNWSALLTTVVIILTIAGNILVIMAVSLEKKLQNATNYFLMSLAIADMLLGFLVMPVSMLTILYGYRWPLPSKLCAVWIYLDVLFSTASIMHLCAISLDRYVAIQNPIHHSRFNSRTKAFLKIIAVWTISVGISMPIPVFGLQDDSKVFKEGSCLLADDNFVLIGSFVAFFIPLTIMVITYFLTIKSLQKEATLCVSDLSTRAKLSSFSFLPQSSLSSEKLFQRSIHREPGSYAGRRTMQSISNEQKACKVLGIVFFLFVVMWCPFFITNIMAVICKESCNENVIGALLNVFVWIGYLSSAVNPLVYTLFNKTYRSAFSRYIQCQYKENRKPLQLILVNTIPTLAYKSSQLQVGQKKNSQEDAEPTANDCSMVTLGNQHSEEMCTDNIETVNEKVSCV
CHRM1 agonist: agonists of human M1 muscarinic receptor | actives 0.33% (n = 360,000) | P11229 | CHO-K1 hM1, Fluo-8 calcium fluorescence, agonist mode; 0% DMSO, 100% acetylcholine EC100 | activation, % at 3 µM;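 active = activation above the run's mean compound activation plus 3 SD, cut at about 16% in these data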;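 also: peak over basal fluorescence ratio within a 140 s kinetic read after compound addition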
CHRM1 antagonist: human CHRM1 antagonism | inhibition, % at 3 µM | actives 1.3% (n = 360,000) | P11229 | CHO-K1 hM1, Fluo-8 calcium fluorescence, ACh EC80 antagonist | AID 588852;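 active = percent inhibition above its own plate's cutoff, namely the mean of that plate's compound wells plus 3 SD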;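 also: peak over basal fluorescence ratio during 140 s after agonist addition; 0% = ACh EC80 plus DMSO and 100% = DMSO alone without agonist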
TAAR1 ag: human TAAR1 agonism; CHO RD-HGA16 TAAR1, Fluo-8 calcium fluorescence; vehicle wells 0%, saturating PEA agonist 100%; activation, % at 3 µM; actives 0.99% (n = 360,000); AID 624467;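 active = activation above the mean activation of all test compounds in the run plus 3 SD, cut at about 38% in these data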
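Test system: RD-HGA16 (CHO) cells co-expressing Gα16 and hTAAR1 / Benchmarks: DMSO vehicle as 0%, PEA at EC100 as 100% / Repeats: no replicates (n 1) / Measure: % activation from peak over basal fluorescence ratio, DMSO-to-PEA scaled / Timing: 17-24 h plating, Fluo-8 75 min 37 °C, 30 min RT / Technique: kinetic Fluo-8 calcium fluorescence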
CHRM1 PAM: positive allosteric modulators of human M1 muscarinic receptor. activation, % at 3 µM. CHO-K1 hM1, Fluo-8 calcium fluorescence, ACh EC20; 0% = ACh EC20, 100% = maximal ACh. actives 0.088% (n = 360,000). P11229; in the data active = activation above about 19%, passing the limit was not always enough
TAAR1 ag confirm: human TAAR1 agonism, confirmed; actives 82% (n = 2,400); activation, % at 3 µM; CHO RD-HGA16 TAAR1, Fluo-8 calcium fluorescence; scaled: DMSO 0%, maximal phenethylamine 100%; shares compounds with TAAR1 ag;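 active = activation above a cutoff set at the run's mean compound activation plus 3 SD, cut at about 39% in these data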
Ga16 nonsel ag: counter-screen for TAAR1 agonists: nonselective agonists in parental cells; CHO-Ga16 parental, Fluo-8 calcium fluorescence; normalized to maximal ATP response, DMSO zero; shares compounds with TAAR1 ag; activation, % at 3 µM; AID 651787; actives 50% (n = 2,400);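 active = activation above the run cutoff, the mean activation over all tested wells plus 3 SD, cut at about 12% in these data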;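 also: 0% = DMSO wells and 100% = maximal ATP response on the peak over basal ratio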
TAAR1 desensitize: human TAAR1 agonist that also desensitizes the receptor; inhibition, % at 3 µM; AID 651951; actives 46% (n = 2,400); shares compounds with TAAR1 ag; CHO RD-HGA16 hTAAR1, Fluo-8 calcium, beta-PEA response inhibition;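 active = inhibition above the run cutoff, the mean inhibition of all test compounds plus 3 SD, cut at about 49% in these data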;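 also: beta-PEA stimulus applied at its EC80; loss of beta-PEA calcium signal after compound pretreatment read as receptor desensitization; 0% = DMSO with beta-PEA at EC80 and 100% = DMSO alone without agonist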
Ga16 antag count: nonselective Ga16 antagonism, counter-screen; shares compounds with TAAR1 ag; CHO-Ga16 ATP-induced calcium, Fluo-8 fluorescence; inhibition, % at 3 µM; actives 39% (n = 2,400); AID 651952;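 active = inhibition above the plate's mean compound inhibition plus 3 SD, computed per plate, cut at about 22% in these data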;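 also: 0% = EC80 ATP with DMSO and 100% = DMSO wells without ATP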
* marks the source's active call; other numbers are inactive results; / = not tested or not shown.

SMILES	TAAR1 antag	HTR2A ag	CHRM1 agonist	CHRM1 antagonist	TAAR1 ag	CHRM1 PAM	TAAR1 ag confirm	Ga16 nonsel ag	TAAR1 desensitize	Ga16 antag count
C=CCNC(=S)/C(=C(/[O-])c1ccccc1Br)[n+]1ccccc1	-8	5	-6	-8	9	7	/	/	/	/
COc1ccc(C2c3c(-c4ccccc4O)n[nH]c3C(=O)N2CCc2ccc(OC)c(OC)c2)cc1 (configuration not stated)	22	3	-1	8	14	-2	/	/	/	/
COc1cccc(Nc2nc(C(C)N)cs2)n1 (configuration not stated)	77*	4	-4	0	85*	0	94*	1	79*	6
Cc1ccc(OC(=O)c2ccc(Br)o2)cc1	60*	8	30*	4	87*	-1	51*	79*	41	51*
Nc1nc(N)c(N=O)c(Nc2cccc(Cl)c2)n1	-16	-4	/	/	68*	/	128*	48*	53*	-5
O=C(Cc1nnc(NC(=O)Nc2ccccc2)s1)Nc1ccccc1	43	1	-3	-14	52*	13	65*	2	70*	8
CC(C)(c1ccccc1)c1ccc(OCCCN2CCNCC2)cc1	3	-5	-8	4	50*	3	37	11	14	12
O=C(NC(=S)NNC(=O)c1cc2ccccc2cc1O)c1ccco1	2	6	9	-2	75*	12	44*	37*	24	25*
COc1ccc(NC(=O)N(C)C[C@H]2OCc3cnnn3CCCC(=O)N([C@H](C)CO)C[C@@H]2C)c(OC)c1	7	/	/	/	0	/	/	/	/	/
Oc1ccccc1Nc1nc(NCC2CCCO2)c2ccccc2n1 (configuration not stated)	7	-9	-3	4	11	-4	/	/	/	/
COc1ccc(CCNC2=NCCS2)cc1	16	1	-6	-6	59*	-2	62*	0	37	6
O=C(CCS(=O)(=O)c1ccc2c(c1)NC(=O)CS2)NCCc1ccccc1	26	-9	0	3	68*	9	68*	0	35	11
Cc1ccc(/C=N/n2c(-c3ccccc3)n[nH]c2=S)cc1	-30	3	-8	7	-2	-4	/	/	/	/
CC[C@@H](C(=O)[C@@H](C)[C@@H](O)[C@H](C)CCc1ccc(C)c(O)c1C(=O)O)[C@H]1O[C@](CC)([C@H]2CC[C@](O)(CC)[C@H](C)O2)C[C@@H]1C	67*	193*	61*	-6	76*	-19	73*	65*	73*	52*
Cn1cc(CN2CCC(n3nccc3NC(=O)c3ccccc3Cl)CC2)cn1	-18	0	-2	-4	5	0	/	/	/	/
CC1(C)CC(=O)C=C(c2ccccc2-c2ccc3c(c2)OCO3)C1=O	-2	/	/	/	-1	/	/	/	/	/
O=C(Nc1ccccc1F)N1CCc2ccccc2C1	-18	-1	-3	-7	50*	4	40*	1	11	7
Cc1cc(C2=NNC(=NCCc3ccccc3)SC2)c(C)n1CC1CCCO1 (configuration not stated)	68*	-6	-15	4	83*	-8	85*	4	57*	20
O=C(Cc1c[nH]c2ccccc12)Nc1ccc(Nc2cccnc2)c(-c2ccc(Oc3ccccc3)cc2)c1	30	/	/	/	2	/	/	/	/	/
CC(C)c1cccc(-c2ccc3c(c2)S(=O)(=O)c2cccc(C(=O)O)c2C3=O)c1	-13	3	-4	-7	1	10	/	/	/	/
CCCCc1ccc(N/C(N)=N/c2nc(C)cc(C)n2)cc1	107*	-4	35*	83*	161*	-28	131*	90*	107*	96*
CCN=C1NC(c2ccc(Cl)cc2)C(C(=O)OC)=C(C)N1Cc1cccc(C(F)(F)F)c1 (configuration not stated)	74*	/	/	/	56*	/	65*	35*	82*	59*
O=C(O)/C=C/C(=O)N1CCN(S(=O)(=O)c2cc(C(F)(F)F)ccc2Cl)CC1	10	3	-1	5	2	4	/	/	/	/
COc1ccc(OCCCN2CCC(C(O)(c3ccccc3)c3ccccc3)CC2)cc1	10	/	/	/	38*	/	43*	20*	25	22*
COc1ccccc1CCn1cnc(-c2ccc(Br)cc2)c1CC(C)C	71*	/	/	/	65*	/	82*	2	56*	10
SMILES	TAAR1 antag	HTR2A ag	CHRM1 agonist	CHRM1 antagonist	TAAR1 ag	CHRM1 PAM	TAAR1 ag confirm	Ga16 nonsel ag	TAAR1 desensitize	Ga16 antag count
CCOC(=O)N1CCN(C(=O)c2ccc(SC)cc2OC)CC1	-23	-3	-4	-5	1	8	/	/	/	/
O=C(NCCc1ccccc1)C(=O)NCC1OCCCN1S(=O)(=O)c1cccs1 (configuration not stated)	41	2	-2	-8	68*	2	97*	16*	74*	11
N=c1n(Cc2ccc(Cl)cc2)c2ccccc2n1CC(O)COc1ccccc1 (configuration not stated)	-4	-1	-2	3	34	5	/	/	/	/
CCOC(=O)c1cccc(NC(=S)NCc2ccc(C)cc2)c1	8	-3	-2	8	24	-3	/	/	/	/
COc1ccc(C2=NOC(C(=O)NCc3cccs3)C2)cc1OC (configuration not stated)	-9	/	/	/	12	/	/	/	/	/
Cc1ccc(OCCCN2CCC(C(O)(c3ccccc3)c3ccccc3)CC2)cc1	13	-4	/	/	31	/	/	/	/	/
COc1cc(C(=O)NC(=S)NNC(=O)[C@H]2C[C@@H]2c2ccccc2)cc(OC)c1OC	-7	4	9	7	74*	-4	37	43*	24	14
Fc1ccccc1/C=N/Nc1ncnc2ccccc12	-5	-3	-8	-1	4	6	/	/	/	/
